Experimental data taken from ChEMBL document CHEMBL2203265, “Discovery of tetrahydropyridopyrimidine phosphodiesterase 10A inhibitors for the treatment of schizophrenia” (Bioorg Med Chem Lett, 2012).

How the values were obtained:
[1] = test system: Rattus norvegicus; experiment: Toxicity in rat assessed as increase in prolactin level up to 1.5 mg/kg, po; type: organism-based; set-up: dose 1.5 mg/kg, route oral; settings: in vivo
Summary of the method: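 Circulating prolactin is measured in rats after oral administration, with haloperidol at 1.5 mg/kg as the control.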

[2] = test system: Rattus norvegicus; experiment: Toxicity in rat assessed as induction of catalepsy up to 1.5 mg/kg, po; type: organism-based; set-up: dose 1.5 mg/kg, route oral; settings: in vivo
Summary of the method: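 Catalepsy in rats is scored by fore-limb retraction (paw test) after oral administration, with haloperidol at 1.5 mg/kg as the control.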

[3] = biological target: cAMP and cAMP-inhibited cGMP 3',5'-cyclic phosphodiesterase 10A (Homo sapiens, UniProt Q9Y233); experiment: Inhibition of PDE10A
Chain of cAMP and cAMP-inhibited cGMP 3',5'-cyclic phosphodiesterase 10A (Q9Y233 whole entry): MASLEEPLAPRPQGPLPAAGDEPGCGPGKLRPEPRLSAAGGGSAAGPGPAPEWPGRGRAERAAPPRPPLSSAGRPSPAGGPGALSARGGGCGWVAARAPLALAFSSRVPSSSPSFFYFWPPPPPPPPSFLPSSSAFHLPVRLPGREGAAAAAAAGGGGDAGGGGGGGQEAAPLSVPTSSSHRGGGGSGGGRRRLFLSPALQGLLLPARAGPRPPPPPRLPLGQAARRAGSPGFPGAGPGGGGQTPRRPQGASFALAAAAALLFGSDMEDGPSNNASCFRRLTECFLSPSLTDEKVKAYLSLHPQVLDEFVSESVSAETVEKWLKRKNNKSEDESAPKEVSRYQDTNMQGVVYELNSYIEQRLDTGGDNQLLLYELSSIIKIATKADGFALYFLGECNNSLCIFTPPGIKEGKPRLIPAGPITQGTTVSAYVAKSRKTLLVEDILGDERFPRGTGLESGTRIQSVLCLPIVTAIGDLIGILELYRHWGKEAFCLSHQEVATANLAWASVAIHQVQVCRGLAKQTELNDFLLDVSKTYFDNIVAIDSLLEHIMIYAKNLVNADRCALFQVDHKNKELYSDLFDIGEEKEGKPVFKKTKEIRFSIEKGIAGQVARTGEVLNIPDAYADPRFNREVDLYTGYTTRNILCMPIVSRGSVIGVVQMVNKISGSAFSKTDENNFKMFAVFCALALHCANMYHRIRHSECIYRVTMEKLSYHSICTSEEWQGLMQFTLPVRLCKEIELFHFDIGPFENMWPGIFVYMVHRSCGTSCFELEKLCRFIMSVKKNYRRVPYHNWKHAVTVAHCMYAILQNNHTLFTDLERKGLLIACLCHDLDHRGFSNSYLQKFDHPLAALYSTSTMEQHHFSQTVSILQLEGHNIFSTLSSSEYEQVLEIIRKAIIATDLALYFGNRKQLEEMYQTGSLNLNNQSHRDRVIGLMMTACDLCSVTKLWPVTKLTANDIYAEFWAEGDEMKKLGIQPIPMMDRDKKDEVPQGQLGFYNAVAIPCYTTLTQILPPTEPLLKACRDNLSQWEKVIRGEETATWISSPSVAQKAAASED

[4] = Solubility of the compound at pH 7; type: physicochemical; settings: buffer
[5] = Plasma clearance in rat; type: ADME, organism-based
[6] = test system: Rattus norvegicus; experiment: Toxicity in rat assessed as decrease in lean body mass at 4 mg/kg, po administered for 7 days relative to vehicle-treated control; type: organism-based; set-up: dose 4 mg/kg, route oral; settings: in vivo, 168 h
Summary of the method: (§1)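 Rats given chronic dosing over 7 days. Body weight gain, total body fat and lean body mass recorded at the end of treatment and compared with a vehicle-treated group for statistical significance; n = 12 per group.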

[7] = test system: Rattus norvegicus; experiment: Toxicity in rat assessed as decrease in weight gain at 4 mg/kg, po administered for 7 days relative to vehicle-treated control; type: organism-based; set-up: dose 4 mg/kg, route oral; settings: in vivo, 168 h; summary of the method: as §1
[8] = test system: Rattus norvegicus; experiment: Toxicity in rat assessed as decrease in total body fat at 4 mg/kg, po administered for 7 days relative to vehicle-treated control; type: organism-based; set-up: dose 4 mg/kg, route oral; settings: in vivo, 168 h; summary of the method: as §1

Compound	Ki [3]	solubility [4]	further results
O=C(CCCN1CCC(O)(c2ccc(Cl)cc2)CC1)c1ccc(F)cc1 [HALOPERIDOL]			Activity [1]: Toxic; Activity [2]: Toxic
COCCOc1nc(-c2ccncc2)nc2c1CN(C(=O)Nc1ccccc1)CC2	135 nM	> 75 µM	
CC(C)CC(=O)N1CCc2nc(-c3ccncc3)nc(N(C)CCc3ccccn3)c2C1	868 nM	> 75 µM	
CN(CCc1ccccn1)c1nc(-c2cccc(Br)c2)nc2c1CN(C(=O)Nc1ccccc1)CC2	991 nM	< 10 µM	
Cc1ccncc1NC(=O)N1CCc2nc(-c3ccc(Cl)nc3)nc(OC(C)C)c2C1	0.6 nM		
COc1ccc(NC(=O)N2CCc3nc(-c4ccncc4)nc(N(C)CCc4ccccn4)c3C2)cc1	122 nM	> 75 µM	
CCc1cccc(NC(=O)N2CCc3nc(-c4cccnc4)nc(OC4CCN(C)CC4)c3C2)c1		> 75 µM	clearance [5]: > 100 mL/min/kg
CN(CCc1ccccn1)c1nc(-c2ccccn2)nc2c1CN(C(=O)Nc1ccccc1)CC2	864 nM	> 75 µM	
CC(C)Oc1nc(-c2ccncc2)nc2c1CN(C(=O)Nc1ccccc1)CC2	98 nM	> 75 µM	
Cc1ccncc1NC(=O)N1CCc2nc(-c3ccc(F)nc3)nc(OC(C)C)c2C1	3 nM		
Cc1cc2c(s1)Nc1ccccc1N=C2N1CCN(C)CC1 [OLANZAPINE]			Activity [6]: Toxic; Activity [7]: Toxic; Activity [8]: Toxic
CN(CCc1ccccn1)c1nc(-c2ccncc2)nc2c1CN(C(=O)Nc1ccccc1)CC2	94 nM	> 75 µM	
Cc1ccncc1NC(=O)N1CCc2nc(-c3ccc(O)nc3)nc(OC(C)C)c2C1	63 nM		
CN(CCc1ccccn1)c1nc(-c2ccncc2)nc2c1CN(C(=O)Nc1cccc(F)c1)CC2	156 nM	> 75 µM	
CN(CCc1ccccn1)c1nc(-c2ccncc2)nc2c1CN(C(=O)c1ccc(Cl)cc1)CC2	522 nM	> 75 µM	
Cc1ccncc1NC(=O)N1CCc2nc(-c3ccc(C(F)(F)F)nc3)nc(OC(C)C)c2C1	247 nM		
